A short description of experiment [1]: S. cerevisiae growth inhibition in permissive medium (OD615), pilot counter-assay for S. cerevisiae lifespan shortening project, permissive growth control (AID 705;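 active = growth inhibition above 25% in both replicates, a cutoff set 3 SD above the mean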). To be noted: OD615, 24 h, at 10 µM, active compounds read high. A digest of the protocol:
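assay system = Saccharomyces cerevisiae strain carrying genetically modified DeaD replicative-lifespan system | medium = SC raffinose/galactose permissive medium | dosing = 10 µM single dose, 0.25% DMSO | schedule = 24 h compound exposure at 30 °C after 4 h pre-growth | measured by = OD at 615 nm | read-out basis = growth inhibition from lowered OD615 after 24 h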

Experiment [2] in a line: S. cerevisiae growth inhibition in restrictive medium, OD615, pilot screen, restrictive growth control, yeast lifespan reduction project (AID 706;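 active = growth inhibition above a set limit, 3 SD over mean compound inhibition, in both replicates, cut at about 43% in these data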;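 note: modified DeaD lifespan yeast strain shifted to restrictive glucose medium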). To be noted: OD615, 48 h, at 10 µM, active compounds read high. A digest of the protocol:
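Buffer or medium: CSMM-D glucose medium. Material: genetically modified Saccharomyces cerevisiae, DeaD replicative lifespan assay strain. Times: 48 h compound exposure at 30 °C. Measured by: optical density at 615 nm.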

Experiment [3] can be described thus: doxorubicin toxicity protection in MRP-1 cells – H69AR cells, CellTiter-Glo, duplicate, MRP-1 activator project, pilot screen (AID 807;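 active = viability increase at or above a cutoff of the median across tested compounds plus 3 SD, cut at about 8.5% in these data, passing the limit was not always enough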;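 note: compound pretreatment 18-22 h then 72 h combined with doxorubicin; 0% = doxorubicin alone and 100% = vehicle without doxorubicin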). To be noted: H69AR viability with doxorubicin, CellTiter-Glo luminescence; at 10 µM; active compounds read high.
Experiment [4] is described as follows: viability of HCT116 without oncogenic beta-catenin – human colon tumor cells, pilot screen (AID 823;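 active = cell viability at or below a set limit in both duplicate runs, the limit being the all-compound median minus 4 SD, cut at about 23% in these data, passing the limit was not always enough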;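 note: 0% = wells killed by 20 µM Hyamine and 100% = untreated DMSO cell wells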). To be noted: HCT116 beta-catenin knockout viability, CellTiter-Glo, 60 h; at 10 µM; active compounds read low.
Experiment [5] can be described thus: RAM pathway blockade in budding yeast – dse1pr::URA3 reporter, 5-FOA selection, pilot screen (AID 869).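 Note: 0% = DMSO wells with no growth and 100% = 10 µM 1-NA-PP1 with full growth; RAM network block rescues cells from 5-FOA so hits raise OD615 growth.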 To be noted: S. cerevisiae dse1pr::URA3 5-FOA growth, OD615, 2 d; at 10 µM; active compounds read high; strain carries analog-sensitive mutant Cbk1 kinase.
Experiment [6] in a line: RAM signaling pathway blockade in yeast – S. cerevisiae, Pdr1DBD-CYC8 efflux-inhibited sensitized strain, primary screen (AID 1298;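 active = RAM network inhibition above 8.4% in each of two replicates, 3 SD over the compound average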;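 note: 0% = DMSO untreated cells without growth and 100% = 10 µM 1-NA-PP1 full growth; higher means more yeast growth rescued from 5-FOA killing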). To be noted: S. cerevisiae cbk1-as DSE1-URA3 strain, 5-FOA growth OD615, 2 d; at 50 µM; active compounds read high.

The text below walks through data of PubChem BioAssay.

The structures appear in SMILES notation. Unmarked numbers belong to inactive results. Inconclusive results are not listed. The source made the active and inactive calls.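 Rule for the calls, unless noted: active = inhibition over a set limit, the all-compound mean plus 3 SD, in both replicate runs; inconclusive = over that limit in just one replicate run; inactive = at or under that limit in both runs.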

By viability is commonly meant a read-out of living cells in per cent, often relative to untreated cells. For orientation: inhibition means the change of the read-out against control, counted positive when it falls. Turning to `Cc1cc(C)c(C)c(S(=O)(=O)Nc2ccccc2C(=O)NCCCn2ccnc2)c1C`, the growth inhibition in experiment [1] was -28%; in experiment [2] it was 12.5%. In addition, the viability increase in experiment [3] was -5.57%. Besides, in experiment [4], the viability was 70.2%. Moreover, in experiment [5], the inhibition is 0.75%. Also, the RAM network inhibition in experiment [6] was 0.27%.

On to `Cc1cccc(C)c1NC(=O)CSc1nnc([C@@H]2CCCN2C(=O)OC(C)(C)C)o1`, for which the values for the growth inhibition in experiment [1] and in experiment [2] were -11.8% and -6.59%, respectively. The viability increase in experiment [3] is -1.42%. In experiment [4], the viability was 96.3%. The inhibition in experiment [5] was 2.23%. The RAM network inhibition in experiment [6] is 8.94%.

For the compound `CS(=O)(=O)c1nc(-c2cccs2)cc(C(F)(F)F)n1`, the growth inhibition in experiment [1] was -22.6%; in experiment [2], 1.86%. The viability increase in experiment [3] is -8.04%. The viability in experiment [4] is 53.4%. The inhibition in experiment [5] is 2.05%. For the same compound, the RAM network inhibition in experiment [6] is -0.11%.

In the case of `S=c1nc(-c2ccccc2)n(CCCN2CCOCC2)c2c1CCCC2`, the growth inhibition is -2.74% in experiment [1] and 23.8% in experiment [2]. For the same compound, the viability increase in experiment [3] is -4.35%. Besides, the viability in experiment [4] was 103%. The inhibition in experiment [5] was 0.18%. Further, in experiment [6], the RAM network inhibition was 3.63%.

As for `CC1CCN(CCNC(=O)c2ccc(NC(=O)C3CCCO3)cc2)CC1` (stereo not given), the growth inhibition was -16.1% in experiment [1] and -2.63% in experiment [2]. In addition, the viability increase in experiment [3] is -1.69%. Besides, the viability in experiment [4] is 103%. Moreover, the inhibition in experiment [5] was 1.95%. For the same compound, the RAM network inhibition in experiment [6] was 3.74%.

Consider `Clc1nc2sccn2c1/C=N/n1cnc2ccccc21`, for which the growth inhibition was 19.9% in experiment [1] and 33.8% in experiment [2]. For the same compound, the viability increase in experiment [3] is -6.14%. Moreover, the viability in experiment [4] was 94.7%. For the same compound, the inhibition in experiment [5] was 0.675%. The RAM network inhibition in experiment [6] was 2.34%.

With `CCN(CC)S(=O)(=O)c1ccc(NC(=O)Cn2c(=O)oc3ccccc32)cc1`, the growth inhibition in experiment [1] was -12.3%; in experiment [2] it was -11.6%. Further, the viability increase in experiment [3] was -3.33%. Besides, in experiment [4], the viability is 96.7%. Besides, in experiment [5], the inhibition is 2.38%. In addition, the RAM network inhibition in experiment [6] is 5.71%.

`CC1CN(C(=O)c2ccccc2C(=O)c2ncc[nH]2)CC(C)O1` (stereo not given): the growth inhibition in experiment [1] was -19.6%; in experiment [2], 14.7%. Also, in experiment [3], the viability increase was -1.55%. In addition, the viability in experiment [4] was 99%. Besides, the inhibition in experiment [5] is 2.07%. Also, the RAM network inhibition in experiment [6] was 2.87%.

Regarding `Cc1cc(C)n2nc(CCc3nc4nc(C)cc(C)n4n3)nc2n1`, the growth inhibition is 3.12% in experiment [1] and 4.29% in experiment [2]. In addition, in experiment [3], the viability increase is -1.49%. In addition, the viability in experiment [4] is 94.8%. Further, the inhibition in experiment [5] is 0.62%. For the same compound, the RAM network inhibition in experiment [6] was 1.76%.

For `CN(C)/C=C1/Sc2ccccc2C1=O`, the growth inhibition in experiment [1] was -13.4%; in experiment [2], 10%. In addition, in experiment [3], the viability increase was -3.51%. Besides, the viability in experiment [4] was 103%. Further, in experiment [5], the inhibition is 1.11%. Further, the RAM network inhibition in experiment [6] was -0.73%.

As to `NC(=O)C1CCN(C(=O)CCCCCn2c(=O)[nH]c3ccsc3c2=O)CC1`, the growth inhibition was -14% in experiment [1] and -8.6% in experiment [2]. For the same compound, the viability increase in experiment [3] was -3.22%. For the same compound, the viability in experiment [4] is 96.4%. For the same compound, the inhibition in experiment [5] was 0.97%. Besides, the RAM network inhibition in experiment [6] is 3.54%.

`CC1CCN(C(=O)CSc2nc(N)c3c4c(sc3n2)CN(C)CC4)CC1`: the growth inhibition in experiment [1] is -10.2%; in experiment [2], 12.6%. The viability increase in experiment [3] was -3.86%. The viability in experiment [4] is 102%. Also, the inhibition in experiment [5] was 0.905%. Besides, the RAM network inhibition in experiment [6] was 2.24%.

For `COc1cc(OC)cc(C(=O)Nc2cc(NC(=O)c3ccco3)ccc2OC)c1`, the growth inhibition is -15.4% in experiment [1] and 3.21% in experiment [2]. Moreover, in experiment [3], the viability increase was -5.63%. Further, in experiment [4], the viability is 88.8%. Also, the inhibition in experiment [5] was 1.21%. In addition, the RAM network inhibition in experiment [6] is 2.66%.

As to `Cc1sc(NC(=O)c2ccco2)c(C(c2cccnc2)N2CCN(c3ccc(F)cc3)CC2)c1C` (stereo not given), the growth inhibition in experiment [1] is -8.72%; in experiment [2], 6.02%. The viability increase in experiment [3] is -5.73%. Also, the viability in experiment [4] was 13.3% (active). Besides, the inhibition in experiment [5] is 1.42%. Further, the RAM network inhibition in experiment [6] was 7.4%.

As to `COc1ccc(C(=O)Nc2ccccc2-c2nnn(CC(=O)NCc3ccco3)n2)cc1`, the growth inhibition is -1.97% in experiment [1] and 10% in experiment [2]. Moreover, the viability increase in experiment [3] was -2.04%. For the same compound, the viability in experiment [4] is 78%. Moreover, the inhibition in experiment [5] is 4.12%. Moreover, the RAM network inhibition in experiment [6] was 7.41%.

Consider `CC(C)OCCCNC(=O)c1ccc(NC(=O)C2CCCO2)cc1` (stereo not given), for which the growth inhibition was -12.9% in experiment [1] and -8.97% in experiment [2]. Moreover, the viability increase in experiment [3] was -1.08%. Also, the viability in experiment [4] is 99.9%. Moreover, the inhibition in experiment [5] is 1.57%. Also, in experiment [6], the RAM network inhibition was 1.15%.

For the compound `CC(C)c1ccc(-c2nc(N3CCCC3)nc3n[nH]c(N)c23)cc1`, the results for the growth inhibition in experiment [1] and in experiment [2] were -26.6% and 10.3%, respectively. In experiment [3], the viability increase is -5.36%. For the same compound, in experiment [4], the viability is 69.8%. The inhibition in experiment [5] was 3.83%. Further, the RAM network inhibition in experiment [6] is 10.8%.

On to `O=C(N=c1nc2ccccn2s1)c1ccccc1`, for which the values for the growth inhibition in experiment [1] and in experiment [2] were -6.95% and 6.63%, respectively. Moreover, the viability increase in experiment [3] was -7.06%. Also, in experiment [4], the viability was 71.6%. Besides, in experiment [5], the inhibition was 3.28%. Moreover, the RAM network inhibition in experiment [6] is 6.13%.

Take `CCOC(=O)C1CCN(C(=O)c2ccc(NC(=O)C3CCCO3)cc2)CC1` (stereo not given): the growth inhibition in experiment [1] is -14.9%; in experiment [2], -7.09%. The viability increase in experiment [3] was -2.64%. Moreover, in experiment [4], the viability was 88.8%. Moreover, the inhibition in experiment [5] is 1.09%. In addition, in experiment [6], the RAM network inhibition is 3.28%.

Turning to `O=C(NCc1nc2ccccc2[nH]1)c1ccc(S(=O)(=O)N2CCOCC2)cc1`, the growth inhibition was -9.52% in experiment [1] and -0.75% in experiment [2]. Moreover, the viability increase in experiment [3] was -2.83%. For the same compound, the viability in experiment [4] is 85.8%. Besides, in experiment [5], the inhibition was 1.77%. Also, in experiment [6], the RAM network inhibition is 3.06%.
